One experiment deals with Trichophyton rubrum. The experiment is described as follows: Antifungal activity against Trichophyton rubrum IFO 9185. Format: functional.
Another experiment deals with Micrococcus luteus. As to the kind of experiment: Antibacterial activity against Micrococcus luteus IFC 12708. The class given is functional.
The subject of a further experiment is Bacillus subtilis. The experiment is described as follows: Antibacterial activity against Bacillus subtilis ATCC 6633. Format: functional.
A further experiment relates to Proteus vulgaris. The experiment is described as follows: Antibacterial activity against Proteus vulgaris ATCC 3851. The class given is functional.
The subject of experiment [1] is Salmonella enterica subsp. enterica. The experiment is described as follows: Antibacterial activity against Salmonella Typhimurium ATCC 14028. The class given is functional, Salmonella enterica subsp. enterica serovar Typhimurium.
Experiment [2] deals with Staphylococcus aureus. The experiment is described as follows: Antibacterial activity against methicillin-resistant Staphylococcus aureus ATCC 43300. The class given is functional.
Experiment [3] concerns Staphylococcus aureus. The experiment is described as follows: Antibacterial activity against methicillin-resistant Staphylococcus aureus ATCC 700787. The class given is functional.
Experiment [4] has as its system Staphylococcus aureus. As to the kind of experiment: Antibacterial activity against methicillin-resistant Staphylococcus aureus ATCC 700788. Format: functional.
The next experiment deals with Aspergillus fumigatus. As to the kind of experiment: Antifungal activity against Aspergillus fumigatus HIC 6094. Format: functional.
The next experiment has as its system HCT-116. As to the kind of experiment: Cytotoxicity against human HCT116 cells. The class given is functional, cell-based. In outline: (§1)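 Cell proliferation inhibition measured by MTT assay; the value is reported as IC50 in µM.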
The subject of the next experiment is A549. As to the kind of experiment: Cytotoxicity against human A549 cells. Format: functional, cell-based. In short, it runs like this:
as §1

A further experiment has as its system AGS. The experiment is described as follows: Cytotoxicity against human AGS cells. The class given is functional, cell-based. In outline:
as §1

Another experiment concerns DU-145. As to the kind of experiment: Cytotoxicity against human DU145 cells. The class given is functional, cell-based. In short, it runs like this:
as §1

Another experiment deals with MCF7. The experiment is described as follows: Cytotoxicity against human MCF7 cells. The class given is functional, cell-based. In short, it runs like this: as §1
The subject of a further experiment is HepG2. As to the kind of experiment: Cytotoxicity against human HepG2 cells. The class given is functional, cell-based. In outline:
as §1

For three compounds, MIC and IC50 results are on record in ChEMBL document CHEMBL1151987, “Glionitrin A, an antibiotic-antitumor metabolite derived from competitive interaction between abandoned mine microbes” (J Nat Prod, 2009).

Molecules are shown by their SMILES. Converted amounts (≈) assume the structure as drawn.

The compound `C[C@@H]1[C@H](O)[C@@H](C)/C=C/C=C/C=C/C=C/C=C/C=C/C=C/[C@H](O[C@@H]2O[C@H](C)[C@@H](O)[C@H](N)[C@@H]2O)C[C@@H]2O[C@](O)(C[C@@H](O)C[C@@H](O)[C@H](O)CC[C@@H](O)C[C@@H](O)CC(=O)O[C@H]1C)C[C@H](O)[C@H]2C(=O)O` [AMPHOTERICIN B] gave an MIC against Trichophyton rubrum of 1.56 µg/mL (≈ 1.69 µM).

In the case of `CC1(C)S[C@@H]2[C@H](NC(=O)[C@H](N)c3ccccc3)C(=O)N2[C@H]1C(=O)O` [AMPICILLIN], the MIC against Micrococcus luteus amounted to 0.78 µg/mL (≈ 2.23 µM); against Bacillus subtilis, 3.13 µg/mL (≈ 8.96 µM); with Proteus vulgaris, 1.56 µg/mL (≈ 4.46 µM); in [1], 12.5 µg/mL (≈ 35.8 µM); against Staphylococcus aureus [2], 12.5 µg/mL (≈ 35.8 µM); against Staphylococcus aureus [3] it was 12.5 µg/mL (≈ 35.8 µM). Also, the MIC in the experiment with Staphylococcus aureus [4] came to 25 µg/mL (≈ 71.5 µM).

Consider `CN1C(=O)[C@@]23Cc4ccc([N+](=O)[O-])cc4N2C(=O)[C@@]1(CO)SS3` [GLIONITRIN A], for which the MIC in the experiment on Aspergillus fumigatus came out at 12.5 µg/mL (≈ 35.4 µM); in the experiment on Trichophyton rubrum it was 12.5 µg/mL (≈ 35.4 µM); against Micrococcus luteus, 0.78 µg/mL (≈ 2.21 µM); against Bacillus subtilis, 6.25 µg/mL (≈ 17.7 µM); against Proteus vulgaris it was 3.13 µg/mL (≈ 8.86 µM); in [1] it was 3.13 µg/mL (≈ 8.86 µM). Moreover, the MIC against Staphylococcus aureus [2], in the experiment with Staphylococcus aureus [3] and against Staphylococcus aureus [4] was 0.78 µg/mL (≈ 2.21 µM) each time. The IC50 is 820 nM with HCT-116; 550 nM in the experiment with A549; 450 nM in the experiment on AGS; 240 nM in the experiment on DU-145; 2000 nM with MCF7; 2300 nM in the experiment with HepG2.

One may read the MIC as the lowest concentration found to suppress growth. For orientation: IC50 means the concentration that inhibits the measured activity by half. Low values mean inhibition by little substance, high ones a need for much substance.
